{"source": "paper PMC3677213", "about": "(Antiviral research, 2013)", "key": {"[1]": {"system": "WT HIV-1 NL4-3", "type": "cell-based", "conditions": "MT-4 cells"}, "[2]": {"system": "HIV-1 NL4-3 integrase Y143C", "type": "cell-based", "conditions": "MT-4 cells; IN substitution Y143C"}, "[3]": {"system": "HIV-1 NL4-3 integrase N155H", "type": "cell-based", "conditions": "MT-4 cells; IN substitution N155H"}, "[4]": {"system": "HIV-1 NL4-3 integrase Q148R", "type": "cell-based", "conditions": "MT-4 cells; IN substitution Q148R"}, "[5]": {"system": "HIV-1 NL4-3 integrase E92Q/N155H", "type": "cell-based", "conditions": "MT-4 cells; IN substitutions E92Q/N155H"}, "[6]": {"system": "HIV-1 NL4-3 integrase T66I", "type": "cell-based", "conditions": "MT-4 cells; IN substitution T66I"}, "[7]": {"system": "UGT in pooled human liver microsomes (UGT 1A1, 1A4, 1A6, 1A9 and 2B7)", "assay": "UGT substrate activity in pooled human liver microsomes", "type": "in vitro ADME"}, "[8]": {"molecular_target": "UGT1A1 (Homo sapiens, UniProt P22309)", "sequence (P22309 26-533)": "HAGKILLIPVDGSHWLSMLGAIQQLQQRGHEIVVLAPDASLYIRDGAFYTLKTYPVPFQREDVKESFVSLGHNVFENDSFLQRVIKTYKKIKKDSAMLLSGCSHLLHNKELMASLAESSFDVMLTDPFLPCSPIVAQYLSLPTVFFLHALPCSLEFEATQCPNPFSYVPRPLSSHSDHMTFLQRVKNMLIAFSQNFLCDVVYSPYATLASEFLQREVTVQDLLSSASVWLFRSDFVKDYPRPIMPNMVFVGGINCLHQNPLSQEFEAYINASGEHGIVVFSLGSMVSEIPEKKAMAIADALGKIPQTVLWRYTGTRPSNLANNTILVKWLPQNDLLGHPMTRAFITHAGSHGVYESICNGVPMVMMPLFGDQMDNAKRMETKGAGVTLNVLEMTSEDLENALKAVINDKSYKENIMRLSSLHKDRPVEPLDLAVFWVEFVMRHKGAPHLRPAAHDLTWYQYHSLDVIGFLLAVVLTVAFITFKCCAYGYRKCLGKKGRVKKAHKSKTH", "assay": "UGT substrate activity with cDNA-expressed isozyme", "type": "in vitro ADME", "conditions": "UGT1A1 (BD Biosciences); HPLC"}, "[9]": {"system": "HIV-1 (Group M) isolate 92RW016, subtype A", "assay": "Antiviral assay in fresh human PBMCs", "type": "cell-based"}, "[10]": {"system": "HIV-1 (Group M) isolate 91US004, subtype B", "assay": "Antiviral assay in fresh human PBMCs", "type": "cell-based"}, "[11]": {"system": "HIV-1 (Group M) isolate 98IN022, subtype C", "assay": "Antiviral assay in fresh human PBMCs", "type": "cell-based"}, "[12]": {"system": "HIV-1 (Group M) isolate 93UG067, subtype D", "assay": "Antiviral assay in fresh human PBMCs", "type": "cell-based"}, "[13]": {"system": "HIV-1 (Group M) isolate CMU08, subtype E", "assay": "Antiviral assay in fresh human PBMCs", "type": "cell-based"}, "[14]": {"system": "HIV-1 (Group M) isolate 93BR029, subtype F", "assay": "Antiviral assay in fresh human PBMCs", "type": "cell-based"}, "[15]": {"system": "HIV-1 (Group M) isolate G3, subtype G", "assay": "Antiviral assay in fresh human PBMCs", "type": "cell-based"}, "[16]": {"system": "HIV-1 (Group M) isolate CDC310342, CRF02-AG", "assay": "Antiviral assay in fresh human PBMCs", "type": "cell-based"}, "[17]": {"system": "HIV-2 isolate CDC310319", "assay": "Antiviral assay in fresh human PBMCs", "type": "cell-based", "how_it_was_run": "(§1)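 Freshly isolated human PBMCs are infected with virus and cultured with test compound. Replication is measured as reverse transcriptase activity in culture supernatants, using a microtiter plate-based RT reaction. EC50 is the concentration giving 50% inhibition, as the mean of three determinations. CC50 is measured in parallel with the tetrazolium dye MTS, and therapeutic index = CC50/EC50.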"}, "[18]": {"system": "SIV isolate MAC251", "assay": "Antiviral assay in fresh human PBMCs", "type": "cell-based", "conditions": "PBMC", "how_it_was_run": "as §1"}, "[19]": {"system": "HIV-1, HIV-2 and SIV isolates", "assay": "Antiviral assay in PBMCs, all isolates together", "type": "cell-based", "conditions": "PBMC, read-out: mean EC50 (± SD), all isolates"}, "[20]": {"assay": "Cytotoxicity in human PBMC cultures", "type": "cell-based", "conditions": "peripheral blood mononuclear cells (PBMCs)", "how_it_was_run": "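Freshly isolated human PBMCs are cultured with test compound. Viability is read out with the tetrazolium-based dye MTS, and CC50 is derived from that read-out.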"}, "[21]": {"assay": "In vitro human liver microsome stability", "type": "in vitro ADME"}, "[22]": {"molecular_target": "CYP3A4 (Homo sapiens, UniProt P08684)", "sequence (P08684 whole entry)": "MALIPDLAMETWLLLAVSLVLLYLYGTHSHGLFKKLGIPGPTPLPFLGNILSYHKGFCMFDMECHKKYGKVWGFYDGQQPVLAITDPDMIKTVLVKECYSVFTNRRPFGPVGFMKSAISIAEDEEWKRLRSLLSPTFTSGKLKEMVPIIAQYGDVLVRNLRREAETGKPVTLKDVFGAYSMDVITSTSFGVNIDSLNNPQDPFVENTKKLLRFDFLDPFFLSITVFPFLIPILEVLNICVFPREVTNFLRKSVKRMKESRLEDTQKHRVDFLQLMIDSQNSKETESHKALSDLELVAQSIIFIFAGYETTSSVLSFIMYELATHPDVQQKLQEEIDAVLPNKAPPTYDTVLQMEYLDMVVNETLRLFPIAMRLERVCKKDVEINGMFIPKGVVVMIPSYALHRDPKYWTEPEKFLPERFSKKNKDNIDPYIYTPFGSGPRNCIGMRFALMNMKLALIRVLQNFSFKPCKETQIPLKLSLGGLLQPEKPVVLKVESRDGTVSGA", "assay": "Cytochrome P-450 isozyme inhibition assay in human liver microsomes", "type": "in vitro ADME"}, "[23]": {"molecular_target": "CYP2D6 (Homo sapiens, UniProt P10635)", "sequence (P10635 whole entry)": "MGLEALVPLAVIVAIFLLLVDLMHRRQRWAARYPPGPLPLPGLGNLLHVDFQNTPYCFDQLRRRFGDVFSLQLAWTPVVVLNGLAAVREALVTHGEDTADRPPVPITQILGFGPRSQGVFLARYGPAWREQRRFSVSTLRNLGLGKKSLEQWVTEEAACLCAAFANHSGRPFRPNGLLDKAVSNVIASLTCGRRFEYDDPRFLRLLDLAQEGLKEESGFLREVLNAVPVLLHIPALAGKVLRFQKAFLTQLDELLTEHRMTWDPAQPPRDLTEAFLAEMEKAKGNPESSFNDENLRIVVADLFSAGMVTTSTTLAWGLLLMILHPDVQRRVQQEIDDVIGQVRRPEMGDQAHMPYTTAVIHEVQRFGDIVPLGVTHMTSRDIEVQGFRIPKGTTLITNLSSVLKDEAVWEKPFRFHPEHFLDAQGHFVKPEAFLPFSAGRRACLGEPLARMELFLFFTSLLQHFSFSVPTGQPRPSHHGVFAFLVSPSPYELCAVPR", "assay": "Cytochrome P-450 isozyme inhibition assay in human liver microsomes", "type": "in vitro ADME"}, "[24]": {"molecular_target": "CYP2C8 (Homo sapiens, UniProt P10632)", "sequence (P10632 whole entry)": "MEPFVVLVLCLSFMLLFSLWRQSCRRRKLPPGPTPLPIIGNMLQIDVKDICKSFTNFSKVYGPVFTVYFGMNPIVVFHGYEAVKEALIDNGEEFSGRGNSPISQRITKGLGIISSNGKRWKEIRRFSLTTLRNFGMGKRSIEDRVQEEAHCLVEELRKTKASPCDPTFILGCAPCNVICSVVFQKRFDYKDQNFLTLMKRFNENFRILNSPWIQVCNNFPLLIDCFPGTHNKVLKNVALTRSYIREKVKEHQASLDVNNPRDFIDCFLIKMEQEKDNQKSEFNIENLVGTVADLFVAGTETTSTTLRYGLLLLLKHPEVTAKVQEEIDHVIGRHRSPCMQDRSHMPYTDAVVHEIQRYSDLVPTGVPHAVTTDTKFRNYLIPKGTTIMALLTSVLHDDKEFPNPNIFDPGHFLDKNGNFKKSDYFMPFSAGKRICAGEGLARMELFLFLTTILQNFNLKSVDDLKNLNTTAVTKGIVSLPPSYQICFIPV", "assay": "Cytochrome P-450 isozyme inhibition assay in human liver microsomes", "type": "in vitro ADME"}, "[25]": {"molecular_target": "CYP2C9 (Homo sapiens, UniProt P11712)", "sequence (P11712 whole entry)": "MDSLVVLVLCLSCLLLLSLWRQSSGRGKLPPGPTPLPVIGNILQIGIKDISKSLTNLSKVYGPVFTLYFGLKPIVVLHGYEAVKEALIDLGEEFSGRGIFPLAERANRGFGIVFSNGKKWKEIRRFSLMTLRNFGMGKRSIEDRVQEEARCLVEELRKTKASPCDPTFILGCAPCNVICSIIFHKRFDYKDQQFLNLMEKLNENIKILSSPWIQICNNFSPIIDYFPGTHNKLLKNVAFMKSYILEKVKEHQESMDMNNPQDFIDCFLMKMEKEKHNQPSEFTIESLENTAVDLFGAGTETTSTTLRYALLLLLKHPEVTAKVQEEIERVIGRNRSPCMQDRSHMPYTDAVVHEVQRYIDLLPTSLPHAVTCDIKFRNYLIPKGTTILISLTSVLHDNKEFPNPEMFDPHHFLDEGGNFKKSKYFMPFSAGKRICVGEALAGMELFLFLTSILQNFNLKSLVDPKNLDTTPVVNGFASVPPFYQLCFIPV", "assay": "Cytochrome P-450 isozyme inhibition assay in human liver microsomes", "type": "in vitro ADME"}, "[26]": {"molecular_target": "CYP2C19 (Homo sapiens, UniProt P33261)", "sequence (P33261 whole entry)": "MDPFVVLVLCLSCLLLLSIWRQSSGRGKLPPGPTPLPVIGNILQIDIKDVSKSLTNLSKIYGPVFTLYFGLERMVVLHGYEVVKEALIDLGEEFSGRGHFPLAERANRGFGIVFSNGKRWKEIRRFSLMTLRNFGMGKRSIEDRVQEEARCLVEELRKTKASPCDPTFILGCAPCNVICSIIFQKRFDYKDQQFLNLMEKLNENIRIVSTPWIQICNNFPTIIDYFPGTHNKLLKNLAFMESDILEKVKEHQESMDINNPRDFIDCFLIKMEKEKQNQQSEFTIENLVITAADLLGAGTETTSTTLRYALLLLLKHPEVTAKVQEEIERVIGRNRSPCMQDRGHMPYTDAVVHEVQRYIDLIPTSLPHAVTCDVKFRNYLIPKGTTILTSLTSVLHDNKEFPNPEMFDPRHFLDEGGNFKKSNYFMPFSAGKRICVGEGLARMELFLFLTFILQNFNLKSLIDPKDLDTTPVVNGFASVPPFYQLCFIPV", "assay": "Cytochrome P-450 isozyme inhibition assay in human liver microsomes", "type": "in vitro ADME"}, "[27]": {"system": "CYP isozymes (3A4, 2D6, 2C8, 2C9, 2C19)", "assay": "Activation of CYP isozymes", "type": "in vitro ADME", "conditions": "human liver microsomes; CYP 3A4, 2D6, 2C8, 2C9, 2C19"}, "[28]": {"molecular_target": "UGT1A3 (Homo sapiens, UniProt P35503)", "sequence (P35503 29-534)": "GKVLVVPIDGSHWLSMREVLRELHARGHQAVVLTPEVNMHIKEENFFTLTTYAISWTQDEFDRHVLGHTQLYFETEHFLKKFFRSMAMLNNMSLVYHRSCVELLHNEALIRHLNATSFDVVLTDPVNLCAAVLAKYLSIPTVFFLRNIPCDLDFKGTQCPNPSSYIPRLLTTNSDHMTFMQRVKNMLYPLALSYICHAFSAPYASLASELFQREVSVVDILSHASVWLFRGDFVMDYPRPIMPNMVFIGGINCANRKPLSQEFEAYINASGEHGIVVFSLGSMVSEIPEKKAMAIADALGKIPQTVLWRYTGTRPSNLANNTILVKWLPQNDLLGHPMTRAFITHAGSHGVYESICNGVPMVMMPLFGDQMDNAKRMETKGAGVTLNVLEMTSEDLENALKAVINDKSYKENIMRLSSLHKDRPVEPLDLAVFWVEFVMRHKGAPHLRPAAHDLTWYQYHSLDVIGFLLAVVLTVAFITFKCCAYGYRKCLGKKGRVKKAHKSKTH", "assay": "UGT substrate activity with cDNA-expressed isozyme", "type": "in vitro ADME", "conditions": "UGT1A3 (BD Biosciences); HPLC"}, "[29]": {"molecular_target": "UGT1A4 (Homo sapiens, UniProt P22310)", "sequence (P22310 29-534)": "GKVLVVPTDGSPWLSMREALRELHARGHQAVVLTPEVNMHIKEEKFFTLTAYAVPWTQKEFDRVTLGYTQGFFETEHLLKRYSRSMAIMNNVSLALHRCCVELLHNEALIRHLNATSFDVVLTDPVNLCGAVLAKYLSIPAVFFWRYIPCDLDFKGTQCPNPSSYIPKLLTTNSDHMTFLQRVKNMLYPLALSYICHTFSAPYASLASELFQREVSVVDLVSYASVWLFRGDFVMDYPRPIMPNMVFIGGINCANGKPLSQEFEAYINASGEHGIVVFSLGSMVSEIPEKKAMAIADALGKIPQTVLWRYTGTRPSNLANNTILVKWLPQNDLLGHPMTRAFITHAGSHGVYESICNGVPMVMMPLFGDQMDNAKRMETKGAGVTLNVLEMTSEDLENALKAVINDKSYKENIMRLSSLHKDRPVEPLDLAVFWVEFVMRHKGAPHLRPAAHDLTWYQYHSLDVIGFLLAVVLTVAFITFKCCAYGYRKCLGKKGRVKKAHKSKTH", "assay": "UGT inhibition study with trifluoperazine as substrate", "type": "in vitro ADME", "conditions": "human liver microsomes", "how_it_was_run": "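Pooled human liver microsomes (0.2 mg/mL protein) were held with alamethicin (0.024 mg/mg protein) in 100 mM potassium phosphate, pH 7.4, with 5 mM MgCl2 at 0 °C for 15 min. Test compound in DMSO (0 to 300 μM) and trifluoperazine substrate were added, with organic solvent <1.6%. Mixtures were preincubated 3 min at 37 °C, then started with UDPGA (final 4 mM) and run 15 min. Acetonitrile stop, centrifugation, HPLC-UV of supernatant.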"}, "[30]": {"system": "UGT isozymes", "assay": "Activation of UGT isozymes in human liver microsomes", "type": "in vitro ADME", "conditions": "kinetic studies in human liver microsomes"}, "[31]": {"conditions": "Human immunodeficiency virus 1, PBMC, in Homo sapiens, read-out: EC50 (± SD)"}}, "note": "Read-outs that look alike come from different tables or passages of the source."}
{"smiles": "COc1cc2c(cc1Cc1cccc(Cl)c1F)c(=O)c(C(=O)O)cn2[C@H](CO)C(C)C", "note": "[Elvitegravir, elvitegravir]", "values": [{"measurement": "EC50 fold change compared to wild-type virus", "setting": "[1]", "value": 1.0}, {"measurement": "EC50 fold change compared to wild-type virus", "setting": "[2]", "value": 46.7}, {"measurement": "EC50 fold change compared to wild-type virus", "setting": "[3]", "value": 200}, {"measurement": "EC50 fold change compared to wild-type virus", "setting": "[4]", "value": 96.1}, {"measurement": "EC50 fold change compared to wild-type virus", "setting": "[5]", "value": 134}, {"measurement": "EC50 fold change compared to wild-type virus", "setting": "[6]", "value": 5.5}]}
{"smiles": "C[C@]12CC[C@@H]3c4ccc(O)cc4CC[C@H]3[C@@H]1CC[C@@H]2O", "note": "[Estradiol, reference compound]", "values": [{"measurement": "Glucuronide (formed)", "setting": "[7]", "value": "Glucuronides (two)"}, {"measurement": "Glucuronide (formed)", "setting": "[8]", "value": "Glucuronide"}]}
{"smiles": "O=C(C=C(O)c1cc(Cc2c(F)cccc2F)cn(Cc2ccccc2F)c1=O)C(=O)NN1CCCC1=O", "note": "[Compound 1, 4-(5-(2,6-difluorobenzyl)-1-(2-fluorobenzyl)-2-oxo-1,2-dihydropyridin-3-yl)-4-hydroxy-2-oxo-N-(2-oxopyrrolidin-1-yl)but-3-enamide]", "values": [{"measurement": "EC50", "setting": "[9]; [31]", "value": 20.8, "unit": "nM"}, {"measurement": "Therapeutic Index (CC50/EC50)", "setting": "[9]; PBMC, isolate 92RW016, subtype A", "value": "4,625"}, {"measurement": "EC50", "setting": "[10]; [31]", "value": 6.89, "unit": "nM"}, {"measurement": "Therapeutic Index (CC50/EC50)", "setting": "[10]; PBMC, isolate 91US004, subtype B", "value": "13,962"}, {"measurement": "EC50", "setting": "[11]; [31]", "value": 29.8, "unit": "nM"}, {"measurement": "Therapeutic Index (CC50/EC50)", "setting": "[11]; PBMC, isolate 98IN022, subtype C", "value": "3,228"}, {"measurement": "EC50", "setting": "[12]; [31]", "value": 48.5, "unit": "nM"}, {"measurement": "Therapeutic Index (CC50/EC50)", "setting": "[12]; PBMC, isolate 93UG067, subtype D", "value": "1,984"}, {"measurement": "EC50", "setting": "[13]; [31]", "value": 52.4, "unit": "nM"}, {"measurement": "Therapeutic Index (CC50/EC50)", "setting": "[13]; PBMC, isolate CMU08, subtype E", "value": "1,836"}, {"measurement": "EC50", "setting": "[14]; [31]", "value": 18.3, "unit": "nM"}, {"measurement": "Therapeutic Index (CC50/EC50)", "setting": "[14]; PBMC, isolate 93BR029, subtype F", "value": "5,257"}, {"measurement": "EC50", "setting": "[15]; [31]", "value": 34.9, "unit": "nM"}, {"measurement": "Therapeutic Index (CC50/EC50)", "setting": "[15]; PBMC, isolate G3, subtype G", "value": "2,756"}, {"measurement": "EC50", "setting": "[16]; [31]", "value": 33.4, "unit": "nM"}, {"measurement": "Therapeutic Index (CC50/EC50)", "setting": "[16]; PBMC, isolate CDC310342, CRF02-AG", "value": "2,880"}, {"measurement": "EC50", "setting": "[17]; Human immunodeficiency virus 2, PBMC, in Homo sapiens, read-out: EC50 (± SD)", "value": 86, "unit": "nM"}, {"measurement": "Therapeutic Index (CC50/EC50)", "setting": "[17]; PBMC, HIV-2 isolate CDC310319", "value": "1,119"}, {"measurement": "Therapeutic Index (CC50/EC50)", "setting": "[18]; SIV isolate MAC251", "value": "5,037"}, {"measurement": "EC50", "setting": "[18]; Simian immunodeficiency virus, in Homo sapiens, read-out: EC50 (± SD)", "value": 19.1, "unit": "nM"}, {"measurement": "EC50", "setting": "[19]", "value": 35, "unit": "nM"}, {"measurement": "CC50", "setting": "[20]", "value": 96200, "unit": "nM"}, {"measurement": "EC50 fold change compared to wild-type virus", "setting": "[1]", "value": 1.0}, {"measurement": "EC50 fold change compared to wild-type virus", "setting": "[2]", "value": 1.87}, {"measurement": "EC50 fold change compared to wild-type virus", "setting": "[3]", "value": 8.20}, {"measurement": "EC50 fold change compared to wild-type virus", "setting": "[4]", "value": 18.8}, {"measurement": "EC50 fold change compared to wild-type virus", "setting": "[5]", "value": 6.13}, {"measurement": "EC50 fold change compared to wild-type virus", "setting": "[6]", "value": 5.20}, {"measurement": "stability in pooled human liver microsomes", "setting": "[21]; 50 μM, 0.5 mg/mL protein, NADPH, 37 °C", "value": "relatively stable"}, {"measurement": "IC50", "setting": "[22]", "value": "> 200000", "unit": "nM"}, {"measurement": "IC50", "setting": "[23]", "value": "> 200000", "unit": "nM"}, {"measurement": "IC50", "setting": "[24]", "value": "> 200000", "unit": "nM"}, {"measurement": "IC50", "setting": "[25]", "value": "> 200000", "unit": "nM"}, {"measurement": "inhibition at 30 min, 200 μM", "setting": "[25]; human, liver microsomes, pH 7.4, probe tolbutamide 500 μM", "value": 15.5, "unit": "%"}, {"measurement": "IC50", "setting": "[26]", "value": "> 200000", "unit": "nM"}, {"measurement": "activation of CYP isozymes", "setting": "[27]", "value": "not an activator"}, {"measurement": "Glucuronide (formed)", "setting": "[7]", "value": "None^a"}, {"measurement": "Glucuronide (formed)", "setting": "[8]", "value": "None^a"}, {"measurement": "Glucuronide (formed)", "setting": "[28]", "value": "None^a"}, {"measurement": "inhibition of UGT1A4", "setting": "[29]", "value": "not an inhibitor"}, {"measurement": "activation of UGT isozymes", "setting": "[30]", "value": "no indication of the activation"}]}
{"smiles": "Cc1ncc2n1-c1ccc(Cl)cc1C(c1ccccc1F)=NC2", "note": "[midazolam]", "values": [{"measurement": "remaining at 1 h", "setting": "[21]; human, microsomes, pH 7.4", "value": 61.5, "unit": "%"}, {"measurement": "Km", "setting": "[21]; human, pH 7.4", "value": 2.52, "unit": "µM"}]}
{"smiles": "Cc1cn([C@H]2C[C@H](N=[N+]=[N-])[C@@H](CO)O2)c(=O)[nH]c1=O", "note": "[AZT]", "values": [{"measurement": "EC50 fold change compared to wild-type virus", "setting": "[1]", "value": 1.0}, {"measurement": "EC50 fold change compared to wild-type virus", "setting": "[2]", "value": 1.18}, {"measurement": "EC50 fold change compared to wild-type virus", "setting": "[3]", "value": 3.29}, {"measurement": "EC50 fold change compared to wild-type virus", "setting": "[5]", "value": 3.45}, {"measurement": "EC50 fold change compared to wild-type virus", "setting": "[6]", "value": 1.0}]}
{"smiles": "Cc1cc(=O)oc2cc(O)ccc12", "note": "[Methylumbelliferone, 4-methylumbelliferone]", "values": [{"measurement": "Glucuronide (formed)", "setting": "[7]", "value": "Glucuronide"}]}
{"smiles": "CN1CCN(CCCN2c3ccccc3Sc3ccc(C(F)(F)F)cc32)CC1", "note": "[Trifluoperazine]", "values": [{"measurement": "Glucuronide (formed)", "setting": "[7]; pHLM (Xenotech), HPLC", "value": "N-Glucuronide"}]}
